Assay results from ChEMBL document CHEMBL1139060, “4-[6-(2-Aminoethyl)naphthalen-2-yl]benzonitriles are potent histamine H3 receptor antagonists with high CNS penetration” (Bioorg Med Chem Lett, 2007).

What was measured:
Histamine H3 receptor [1] = target: Histamine H3 receptor (Homo sapiens, UniProt Q9Y5N1); assay: Displacement of [3H]N-alpha-methylhistamine from human cloned histamine H3 receptor expressed in C6 cells; type: cell-based
In short: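 Radioligand displacement with [3H]N-α-methylhistamine on membranes from C6 cells carrying cloned human H3R. Ki derived from pKi.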

Histamine H3 receptor [2] = target: Histamine H3 receptor (Rattus norvegicus, UniProt Q9QYN8); assay: Displacement of [3H]N-alpha-methylhistamine from histamine H3 receptor in rat cortical membranes; type: cell membranes, Membrane
In short: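 Competitive binding on rat cerebral cortex membranes, displacing the radioligand [3H]N-α-methylhistamine. Ki obtained from pKi. At least 3 independent pKi determinations per compound.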

[3] = Half life in rat at 1 mg/kg, iv; type: ADME, organism-based; design: dose 1 mg/kg, route intravenous; settings: in vivo
[4] = Volume of distribution in rat at terminal phase at 1 mg/kg, iv; type: ADME, organism-based; design: dose 1 mg/kg, route intravenous; settings: in vivo, read-out: Vbeta
[5] = AUC (0 to infinity) in rat at 1 mg/kg, iv; type: ADME, organism-based; design: time infinity, dose 1 mg/kg, route intravenous; settings: plasma
[6] = Cmax in rat at 1 mg/kg, po; type: ADME, organism-based; design: dose 1 mg/kg, route oral; settings: in vivo
[7] = Half life in rat at 1 mg/kg, po; type: ADME, organism-based; design: dose 1 mg/kg, route oral; settings: in vivo
[8] = AUC (0 to infinity) in rat at 1 mg/kg, po; type: ADME, organism-based; design: time infinity, dose 1 mg/kg, route oral; settings: plasma
[9] = Oral bioavailability in rat at 1 mg/kg; type: ADME, organism-based; settings: in vivo
[10] = Ratio of drug level in brain to plasma in rat at 5 mg/kg, iv; type: ADME, organism-based; design: dose 5 mg/kg, route intravenous
In short: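 Rats given 5 mg/kg intravenously; brain and plasma drug concentrations measured one hour after dosing and expressed as a brain-to-plasma ratio.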

Sequence of Histamine H3 receptor (Rattus norvegicus, UniProt Q9QYN8) (Q9QYN8 whole entry): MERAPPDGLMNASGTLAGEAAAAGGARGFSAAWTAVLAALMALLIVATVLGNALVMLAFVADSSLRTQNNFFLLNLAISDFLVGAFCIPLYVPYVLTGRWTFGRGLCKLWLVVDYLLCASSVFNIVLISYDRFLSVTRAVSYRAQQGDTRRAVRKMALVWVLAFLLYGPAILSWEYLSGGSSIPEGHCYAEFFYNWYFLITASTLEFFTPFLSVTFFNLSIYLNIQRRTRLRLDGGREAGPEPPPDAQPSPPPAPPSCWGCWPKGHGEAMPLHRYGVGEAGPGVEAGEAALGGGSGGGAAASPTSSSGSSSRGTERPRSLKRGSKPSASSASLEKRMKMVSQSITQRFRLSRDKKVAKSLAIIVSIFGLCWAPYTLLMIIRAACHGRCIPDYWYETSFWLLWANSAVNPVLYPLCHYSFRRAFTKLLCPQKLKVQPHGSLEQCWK
Sequence of Histamine H3 receptor (Homo sapiens, UniProt Q9Y5N1) (Q9Y5N1 whole entry): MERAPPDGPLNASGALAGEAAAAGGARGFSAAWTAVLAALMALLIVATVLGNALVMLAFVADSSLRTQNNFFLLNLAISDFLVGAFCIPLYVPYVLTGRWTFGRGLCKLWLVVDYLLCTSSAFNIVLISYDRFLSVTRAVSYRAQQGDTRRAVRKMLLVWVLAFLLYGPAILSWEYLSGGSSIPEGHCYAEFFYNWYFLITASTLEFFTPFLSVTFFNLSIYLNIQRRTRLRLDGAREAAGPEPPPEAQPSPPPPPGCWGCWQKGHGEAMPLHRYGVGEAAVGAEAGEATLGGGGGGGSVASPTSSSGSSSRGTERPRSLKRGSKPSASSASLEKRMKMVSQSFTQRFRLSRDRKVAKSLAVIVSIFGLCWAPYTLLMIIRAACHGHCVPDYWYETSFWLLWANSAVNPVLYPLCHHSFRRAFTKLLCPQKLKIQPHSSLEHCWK

Ki (Histamine H3 receptor [1]) [nM] | Ki (Histamine H3 receptor [2]) [nM] | SMILES | also measured
0.81 | 9.77 | N#Cc1ccc(-c2ccc3cc(CCN4CCC[C@H]4CF)ccc3c2)cc1 | –
273 | 465 | CC(C)CC1CCCN1CCc1ccc2cc(-c3ccc(C#N)cc3)ccc2c1 (stereo unspecified) | –
0.12 | 3.47 | C[C@H]1CCCN1CCc1ccc2cc(-c3ccc(C#N)cc3)ccc2c1 | –
0.44 | 11 | N#Cc1ccc(-c2ccc3cc(CCN4CCC[C@H]4CO)ccc3c2)cc1 | –
0.84 | 12.5 | CCN(CC)CCc1ccc2cc(-c3ccc(C#N)cc3)ccc2c1 | –
3.31 | 66.1 | N#Cc1ccc(-c2ccc3cc(CCN4CC=CC4)ccc3c2)cc1 | –
0.49 | 6.42 | N#Cc1ccc(-c2ccc3cc(CCN4CCCC4)ccc3c2)cc1 | –
2.65 | 45.3 | CN(C)CCc1ccc2cc(-c3ccc(C#N)cc3)ccc2c1 | –
2.89 | 42.8 | N#Cc1ccc(-c2ccc3cc(CCN4CCC[C@@H]4CO)ccc3c2)cc1 | –
10.5 | 457 | CN(CCO)CCc1ccc2cc(-c3ccc(C#N)cc3)ccc2c1 | –
1.09 | 27.9 | CN(CCc1ccc2cc(-c3ccc(C#N)cc3)ccc2c1)C(C)(C)C | –
0.22 | 1.96 | C[C@@H]1CCCN1CCCOc1ccc(-c2ccc(C#N)cc2)cc1 | –
8.71 | 141 | C[C@@H]1CCCCN1CCc1ccc2cc(-c3ccc(C#N)cc3)ccc2c1 | –
1.56 | 30.9 | N#Cc1ccc(-c2ccc3cc(CCN4CC[C@@H](O)C4)ccc3c2)cc1 | –
0.24 | 2.48 | C[C@@H]1CCCN1CCc1ccc2cc(-c3ccc(C#N)cc3)ccc2c1 | half-life [3]: 6.9 h; Vd [4]: 6 L/kg; AUC(0-inf) [5]: 1640 ng·h/mL; Cmax [6]: 48 ng/mL; half-life [7]: 6.5 h; AUC(0-inf) [8]: 890 ng·h/mL; bioavailability [9]: 55%; Kp [10]: 72
27.3 | 233 | CC(C)C1CCCN1CCc1ccc2cc(-c3ccc(C#N)cc3)ccc2c1 (stereo unspecified) | –
8.61 | 33.7 | CC[C@@H]1CCCN1CCc1ccc2cc(-c3ccc(C#N)cc3)ccc2c1 | –
0.18 | 1.24 | CC1CCCN1CCc1ccc2cc(-c3ccc(C#N)cc3)ccc2c1 (stereo unspecified) | –
– | – | C[C@@H]1CCCN1CCc1cc2cc(-c3ccc(C#N)cc3)ccc2o1 | half-life [3]: 5.3 h; Vd [4]: 12 L/kg; AUC(0-inf) [5]: 673 ng·h/mL; Cmax [6]: 29 ng/mL; half-life [7]: 5.2 h; AUC(0-inf) [8]: 349 ng·h/mL
2.09 | 25.7 | CCCN(C)CCc1ccc2cc(-c3ccc(C#N)cc3)ccc2c1 | –
4.62 | 30.3 | CCN(CCc1ccc2cc(-c3ccc(C#N)cc3)ccc2c1)C(C)C | –
20.1 | 100 | CN(C)[C@@H]1CCN(CCc2ccc3cc(-c4ccc(C#N)cc4)ccc3c2)C1 | –
